The source of these data is ChEMBL document CHEMBL1125553, “Bioisosteric replacement of the alpha-amino carboxylic acid functionality in 2-amino-5-phosphonopentanoic acid yields unique 3,4-diamino-3-cyclobutene-1,2-dione containing NMDA antagonists” (J Med Chem, 1992).

Where only a bound is given, the exact number is not on record here.

The target of data set [1] is Glutamate NMDA receptor. In words: Inhibition of [3H]CPP binding to rat N-methyl-D-aspartate glutamate receptor. The format is protein-complex assay. The method in brief: (§1)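 Rat brain crude synaptic membranes treated with 0.04% Triton X-100 and stored frozen at -70 °C. Before use they were thawed, washed once in Tris HCl buffer and resuspended at 0.3–0.5 mg protein/mL (Lowry). NMDA receptor affinity was measured as displacement of [3H]CPP binding to these membranes.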

The target of data set [2] is T1, Glutamate receptor ionotropic, AMPA (Rattus norvegicus, UniProt P19490+P19491+P19492+P19493). Briefly: The compound was tested for its affinity against AMPA receptor in rats.
Data set [3] has as its target Glutamate receptor ionotropic, kainate. In words: Compound was tested or its affinity against ionotropic glutamate receptor ionotropic kainate in rats.
The target in data set [4] is T2, Glutamate NMDA receptor (Rattus norvegicus) (UniProt P35439+Q00959+Q00960+Q00961+Q62645+Q8VHN2+Q9R1M7). Briefly: The compound was tested for the inhibition of N-methyl-D-aspartate glutamate receptor in rats using [3H]CPP as uM. The settings on record: concentration not given here. Put shortly:
(§2)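 Rat brain crude synaptic membranes, Triton X-100 treated, frozen at -70 °C, thawed, washed once, resuspended in Tris HCl buffer at 0.3–0.5 mg protein/mL (Lowry). NMDA receptor affinity measured by displacement of [3H]CPP binding.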

Data set [5] is filed under the species Mus musculus. Briefly: (§3) Effective dose against NMDA-induced lethality in male Swiss-albino mice. Type of data set: ADME, organism-based. The settings on record: in vivo.
Data set [6] deals with Glutamate NMDA receptor. Briefly: The compound was tested for its affinity against N-methyl-D-aspartate glutamate receptor in rats using [3H]CPP as radioligand. The method in brief:
as §1

For data set [7], the species on record is Rattus norvegicus. In words: Ability to displace [3H]TCP from rat brain. The format is functional.
Data set [8] is filed under the species Mus musculus. Briefly: Effective dose against NMDA-induced lethality in male Swiss-albino mice was determined at a concentration of 50 uM. Type of data set: organism-based. Conditions: in vivo.
For data set [9], the target named is Glutamate NMDA receptor. In words: Compound tested for affinity towards N-methyl-D-aspartate glutamate receptor by measuring their ability to displace [3H]TCP from rat brain.
The species entered for data set [10] is Mus musculus. The description is as §3. The format is functional.
Data set [11] addresses T2, Glutamate NMDA receptor (Rattus norvegicus). In words: The compound was tested for the inhibition of N-methyl-D-aspartate glutamate receptor in rats using [3H]-CPP as uM. Conditions: concentration not given here. Put shortly:
as §2

For data set [12] the target is unchanged. Briefly: The compound was tested for its affinity against N-methyl-D-aspartate glutamate receptor in rats using [3H]CPP as uM. The settings on record: concentration not given here. Put shortly:
as §2

In data set [13] the target is T1, Glutamate receptor ionotropic, AMPA. Briefly: Compound was tested or its affinity against AMPA receptor in rats.

For the molecule `N[C@@H](Cn1oc(=O)[nH]c1=O)C(=O)O` [QUISQUALATE], the IC50 (as a rule, the concentration at which inhibition is half-maximal) in data set [1] was over 100 µM.

In the case of `Nc1c(NCCn2oc(=O)[nH]c2=O)c(=O)c1=O`, the IC50 was over 100 µM in [2], over 100 µM in data set [3] and 5.2 µM in data set [1].

With `C=C(C)CN(CC(=O)O)c1c(N)c(=O)c1=O`, the IC50 in data set [2] and in data set [3] was over 100 µM in each case. Besides, the inhibition (as a rule, the share of the control response that was lost under treatment) in data set [4] is 46%.

Take `Nc1c(NCP(=O)(O)O)c(=O)c1=O`: the ED50 (in general, the dose that gives a 50% effect, or the effect in half of the subjects) in data set [5] was over 100 mg/kg. In data set [6], this molecule registered an IC50 of over 10 µM.

Take `CCOC(=O)C/N=c1\c(O)c(O)c1=N`: the 50% inhibitory concentration (IC50) in data set [1] stood at 190 µM.

The molecule `Nc1c(NCCC(=O)O)c(=O)c1=O` showed a concentration for half-maximal inhibition (IC50) in [7] of 941 µM.

On to `Nc1c(NCC(=O)O)c(=O)c1=O`, for which the IC50 in data set [2] and in [3] was over 100 µM in each case.

`CN(CCP(=O)(O)O)c1c(N)c(=O)c1=O`: the Inhibition – broadly, the percentage by which the read-out fell short of the control – in data set [8] stood at 50%. In [6], the IC50 worked out at 1 µM.

In [9], `O=C(O)C1CN(CCCP(=O)(O)O)CCN1` (stereo not drawn) gave a half-maximal inhibitory concentration (IC50) of 45 µM.

In [10], `NC(CCCCCP(=O)(O)O)C(=O)O` (stereo not drawn) [AP-7] displayed an ED50 of 38 mg/kg. For the same molecule, in [1], the IC50 is 0.39 µM.

On to `Nc1c(N(CC(=O)O)Cc2ccccc2)c(=O)c1=O`, for which the IC50 in [2] and in data set [3] was over 100 µM in each case. Further, in data set [11], the inhibition stood at 50%.

The molecule `Nc1c(NCCCCP(=O)(O)O)c(=O)c1=O` registered an ED50 in [5] of over 30 mg/kg. For the same molecule, the inhibition in data set [12] worked out at 68%.

`O=C(O)CCNc1c(O)c(=O)/c1=N\Cc1ccccc1` gave an IC50 in data set [1] of over 100 µM.

In the case of `C=CCN(CC(=O)O)c1c(N)c(=O)c1=O`, the results for the concentration for half-maximal inhibition (IC50) in data set [13], in data set [3] and in data set [1] were over 100 µM, over 100 µM and 10 µM, respectively.

In [5], `Nc1c(NCCP(=O)(O)O)c(=O)c1=O` registered an ED50 of 29 mg/kg. This molecule also registered a 50% inhibitory concentration (IC50) in data set [6] of 0.47 µM.

`Nc1c(NCCCP(=O)(O)O)c(=O)c1=O`: in data set [5], the ED50 is over 100 mg/kg. Besides, the IC50 in data set [6] was 2.6 µM.

In the case of `C/N=c1\c(O)c(O)\c1=N/CCC(=O)O`, the IC50 in [1] was 20 µM.

Consider `NS(=O)(=O)c1cccc2c1c([N+](=O)[O-])cc1nc(O)c(O)nc12` [NBQX], for which, in data set [1], the IC50 was over 10 µM.
